According to ChEMBL document CHEMBL1141609, “Combinatorial synthesis of anilinoanthraquinone derivatives and evaluation as non-nucleotide-derived P2Y2 receptor antagonists” (Bioorg Med Chem Lett, 2008):

What was measured:
P2Y purinoceptor 2 [1] = biological target: P2Y purinoceptor 2 (Homo sapiens, UniProt P41231); experiment: Antagonist activity at human recombinant P2Y2 receptor in 1321N1 cells assessed as inhibition of UTP-induced calcium mobilization; assay type: functional, cell-based
In short: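 Human P2Y2 receptor recombinantly expressed in 1321N1 astrocytoma cells. Calcium mobilization evoked by 1 uM UTP (ca. 50-80% of maximal effect) was read with the fluorescent Ca2+ dye Fura-2 on a fluorescence plate reader. IC50 was taken from inhibition of the UTP response.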

P2Y purinoceptor 2 [2] = biological target: P2Y purinoceptor 2 (Mus musculus, UniProt P35383); experiment: Antagonist activity at mouse P2Y2 receptor in mouse NG108-15 cells assessed as inhibition of UTP-induced calcium mobilization; assay type: functional, cell-based
P2Y purinoceptor 2 (Mus musculus, UniProt P35383), sequence (P35383 whole entry): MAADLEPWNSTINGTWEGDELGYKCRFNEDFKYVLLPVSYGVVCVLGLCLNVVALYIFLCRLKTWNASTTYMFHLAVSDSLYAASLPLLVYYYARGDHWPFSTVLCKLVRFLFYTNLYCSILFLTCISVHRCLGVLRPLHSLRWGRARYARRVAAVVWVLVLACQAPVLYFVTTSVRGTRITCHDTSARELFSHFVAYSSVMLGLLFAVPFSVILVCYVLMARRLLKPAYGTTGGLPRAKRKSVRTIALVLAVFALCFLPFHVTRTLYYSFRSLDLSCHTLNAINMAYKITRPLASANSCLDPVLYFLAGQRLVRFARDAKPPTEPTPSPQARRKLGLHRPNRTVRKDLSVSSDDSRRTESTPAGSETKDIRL
In short: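 Mouse P2Y2 receptor natively expressed in NG108-15 neuroblastoma x glioma hybrid cells. Calcium mobilization evoked by 3 uM UTP (ca. 50-80% of maximal effect) was read with the fluorescent Ca2+ dye Fura-2 on a fluorescence plate reader. IC50 was taken from inhibition of the UTP response.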

5'-nucleotidase = biological target: T1, 5'-nucleotidase (Rattus norvegicus, UniProt P21588); experiment: Inhibition of rat ecto-5'-nucleotidase
T1 sequence (P21588 whole entry): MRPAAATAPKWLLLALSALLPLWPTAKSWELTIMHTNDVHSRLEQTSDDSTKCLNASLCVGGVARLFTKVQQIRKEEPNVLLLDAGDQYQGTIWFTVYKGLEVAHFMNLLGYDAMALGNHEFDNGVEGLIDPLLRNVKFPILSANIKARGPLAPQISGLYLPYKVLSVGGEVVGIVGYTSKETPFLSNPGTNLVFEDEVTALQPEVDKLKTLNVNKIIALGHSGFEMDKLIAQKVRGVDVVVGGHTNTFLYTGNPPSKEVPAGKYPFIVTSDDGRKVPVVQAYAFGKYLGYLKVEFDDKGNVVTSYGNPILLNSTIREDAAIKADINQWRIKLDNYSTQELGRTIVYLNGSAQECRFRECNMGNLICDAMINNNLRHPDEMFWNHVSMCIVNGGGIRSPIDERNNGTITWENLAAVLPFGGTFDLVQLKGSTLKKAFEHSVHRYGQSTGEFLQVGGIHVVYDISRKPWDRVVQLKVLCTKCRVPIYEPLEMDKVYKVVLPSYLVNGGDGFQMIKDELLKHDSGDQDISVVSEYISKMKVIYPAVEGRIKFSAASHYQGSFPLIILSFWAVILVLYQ

[3] = biological target: T2, Ectonucleoside triphosphate diphosphohydrolase 1 (Rattus norvegicus, UniProt P97687); experiment: Inhibition of rat NTPDase 1
T2 sequence (P97687 whole entry): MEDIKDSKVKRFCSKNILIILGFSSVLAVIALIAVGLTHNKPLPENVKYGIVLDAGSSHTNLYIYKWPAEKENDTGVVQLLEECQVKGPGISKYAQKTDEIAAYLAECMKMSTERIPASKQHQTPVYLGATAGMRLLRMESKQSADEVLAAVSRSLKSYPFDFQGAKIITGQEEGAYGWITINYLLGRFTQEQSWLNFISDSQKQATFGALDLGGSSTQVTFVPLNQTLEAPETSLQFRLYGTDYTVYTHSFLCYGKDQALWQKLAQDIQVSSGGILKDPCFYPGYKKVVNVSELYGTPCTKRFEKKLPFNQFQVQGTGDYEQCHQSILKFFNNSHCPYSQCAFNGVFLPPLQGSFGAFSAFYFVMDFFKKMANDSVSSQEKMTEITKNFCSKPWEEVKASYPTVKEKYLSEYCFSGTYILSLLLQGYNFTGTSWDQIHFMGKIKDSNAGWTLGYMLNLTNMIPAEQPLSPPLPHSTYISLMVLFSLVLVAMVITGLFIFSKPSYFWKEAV

P2Y purinoceptor 6 = P2Y purinoceptor 6 (Rattus norvegicus, UniProt Q63371); experiment: Antagonist activity at rat P2Y6 receptor; assay type: functional
P2Y purinoceptor 6, sequence (Q63371 whole entry): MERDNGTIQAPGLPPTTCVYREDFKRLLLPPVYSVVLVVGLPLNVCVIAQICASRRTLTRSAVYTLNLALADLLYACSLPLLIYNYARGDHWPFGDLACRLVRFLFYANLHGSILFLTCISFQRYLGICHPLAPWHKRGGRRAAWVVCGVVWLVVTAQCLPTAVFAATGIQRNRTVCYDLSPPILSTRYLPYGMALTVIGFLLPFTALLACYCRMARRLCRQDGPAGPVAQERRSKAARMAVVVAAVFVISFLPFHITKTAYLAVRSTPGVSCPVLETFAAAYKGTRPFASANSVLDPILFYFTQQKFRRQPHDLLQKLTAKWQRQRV

P2Y purinoceptor 4 = P2Y purinoceptor 4 (Homo sapiens, UniProt P51582); experiment: Antagonist activity at human P2Y4 receptor; assay type: functional
P2Y purinoceptor 4, sequence (P51582 whole entry): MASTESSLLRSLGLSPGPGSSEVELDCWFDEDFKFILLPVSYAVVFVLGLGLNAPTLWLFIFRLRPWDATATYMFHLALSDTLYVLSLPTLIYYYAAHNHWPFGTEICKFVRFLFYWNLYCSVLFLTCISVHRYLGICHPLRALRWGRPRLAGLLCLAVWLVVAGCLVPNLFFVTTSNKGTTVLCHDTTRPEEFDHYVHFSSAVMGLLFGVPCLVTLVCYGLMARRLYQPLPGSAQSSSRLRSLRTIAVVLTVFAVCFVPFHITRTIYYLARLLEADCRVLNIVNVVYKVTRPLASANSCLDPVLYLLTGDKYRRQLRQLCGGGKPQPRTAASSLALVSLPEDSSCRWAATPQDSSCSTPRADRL

P2Y purinoceptor 2 (Homo sapiens, UniProt P41231), sequence (P41231 whole entry): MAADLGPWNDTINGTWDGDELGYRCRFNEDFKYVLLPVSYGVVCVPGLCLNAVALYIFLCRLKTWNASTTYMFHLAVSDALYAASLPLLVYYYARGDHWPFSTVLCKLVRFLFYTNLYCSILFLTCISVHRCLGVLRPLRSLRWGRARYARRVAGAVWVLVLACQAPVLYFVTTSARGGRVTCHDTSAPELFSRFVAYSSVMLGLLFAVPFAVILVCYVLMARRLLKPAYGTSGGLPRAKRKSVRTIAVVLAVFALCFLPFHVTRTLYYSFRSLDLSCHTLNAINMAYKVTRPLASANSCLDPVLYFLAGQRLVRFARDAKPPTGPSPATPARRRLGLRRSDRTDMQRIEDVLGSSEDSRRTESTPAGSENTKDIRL

| Compound | IC50 (P2Y purinoceptor 2 [1]) [µM] | IC50 (P2Y purinoceptor 2 [2]) [µM] | also measured |
| --- | --- | --- | --- |
| Nc1c(S(=O)(=O)O)cc(Nc2ccc(Nc3nc(Cl)nc(Nc4cccc(S(=O)(=O)O)c4)n3)c(S(=O)(=O)O)c2)c2c1C(=O)c1ccccc1C2=O [RB 2] | 1.85 | 5 | – |
| COc1ccccc1Nc1cc(S(=O)(=O)O)c(N)c2c1C(=O)c1ccccc1C2=O | 9.82 | 9 | Ki (5'-nucleotidase): > 100 µM; Ki [3]: > 100 µM; IC50 (P2Y purinoceptor 6): > 100 µM; IC50 (P2Y purinoceptor 4): 50 µM |
| Nc1c(S(=O)(=O)O)cc(Nc2ccc(Nc3ccccc3)cc2)c2c1C(=O)c1ccccc1C2=O | 3.93 | – | – |
| CCOc1ccc(Nc2cc(S(=O)(=O)O)c(N)c3c2C(=O)c2ccccc2C3=O)cc1 | 11.5 | 9 | – |
| Cc1ccc(Nc2cc(S(=O)(=O)O)c(N)c3c2C(=O)c2ccccc2C3=O)cc1 | 24.9 | 27 | – |
| Nc1c(S(=O)(=O)O)cc(Nc2cccc(Cl)c2)c2c1C(=O)c1ccccc1C2=O | > 30 | > 100 | – |
| CCOc1ccccc1Nc1cc(S(=O)(=O)O)c(N)c2c1C(=O)c1ccccc1C2=O | 15 | 17 | – |
| CCc1ccccc1Nc1cc(S(=O)(=O)O)c(N)c2c1C(=O)c1ccccc1C2=O | 9.26 | 24 | – |
| Nc1c(S(=O)(=O)O)cc(Nc2cccc([N+](=O)[O-])c2)c2c1C(=O)c1ccccc1C2=O | – | > 100 | – |
| COc1ccc(Nc2cc(S(=O)(=O)O)c(N)c3c2C(=O)c2ccccc2C3=O)cc1 | 11.5 | 17 | – |
| Cc1cccc(Nc2cc(S(=O)(=O)O)c(N)c3c2C(=O)c2ccccc2C3=O)c1C | 7.95 | 14 | – |
| Cc1ccc(C)c(Nc2cc(S(=O)(=O)O)c(N)c3c2C(=O)c2ccccc2C3=O)c1 | 30.3 | 17 | – |
| Nc1c(S(=O)(=O)O)cc(Br)c2c1C(=O)c1ccccc1C2=O [BROMAMINIC ACID] | – | > 100 | – |
| Cc1cccc(Nc2cc(S(=O)(=O)O)c(N)c3c2C(=O)c2ccccc2C3=O)c1 | 3.04 | 22 | – |
| CC(=O)c1ccc(Nc2cc(S(=O)(=O)O)c(N)c3c2C(=O)c2ccccc2C3=O)cc1 | – | > 100 | – |
| Nc1c(S(=O)(=O)O)cc(Nc2ccc(Cl)cc2)c2c1C(=O)c1ccccc1C2=O | 5.31 | – | – |
| Cc1ccccc1Nc1cc(S(=O)(=O)O)c(N)c2c1C(=O)c1ccccc1C2=O | 16.2 | 10 | – |
| Cc1ccc(Nc2cc(S(=O)(=O)O)c(N)c3c2C(=O)c2ccccc2C3=O)c(C)c1 | 5.43 | 9 | – |
| CC(=O)Nc1ccc(Nc2cc(S(=O)(=O)O)c(N)c3c2C(=O)c2ccccc2C3=O)cc1 | 5.81 | 12 | – |
